Source: PubChem (several laboratories)
RBBP9 inh: inhibitors of human serine hydrolase RBBP9; O75884; recombinant RBBP9, FP-Rh probe fluorescence polarization; hit rate 0.2% among 220,000; inhibition, % at 7.94 µM;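 active means inhibition above the campaign mean of all tested compounds plus 3 SD, cut at about 14% in these data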
Target sequence (O75884 whole entry, looked up): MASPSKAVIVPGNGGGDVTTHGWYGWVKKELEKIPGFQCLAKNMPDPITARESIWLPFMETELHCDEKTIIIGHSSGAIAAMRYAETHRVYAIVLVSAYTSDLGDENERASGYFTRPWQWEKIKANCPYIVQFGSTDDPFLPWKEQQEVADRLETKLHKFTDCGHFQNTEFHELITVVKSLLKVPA
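Test system – recombinant human RBBP9 · Input – RBBP9 2.5 µM in dispensing solution, pre-mixing · Medium – Tris buffer pH 8.0, NaCl, Pluronic · Schedule – preincubation 30 min plus labeling 45 min at 25 °C · Measured by – fluorescence polarization · Measure – % inhibition · Controls – DMSO and no-protein wells · Replicates – one well per compound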
NCF1 inh: inhibitors of human p47phox binding; P14598; p47phox/p22phox peptide binding, fluorescence polarization, 2 h; inhibition, % at 24.7 µM; hit rate 0.53% among 220,000;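 active means inhibition above about 30%, limit read from the data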
Target sequence (P14598 whole entry, looked up): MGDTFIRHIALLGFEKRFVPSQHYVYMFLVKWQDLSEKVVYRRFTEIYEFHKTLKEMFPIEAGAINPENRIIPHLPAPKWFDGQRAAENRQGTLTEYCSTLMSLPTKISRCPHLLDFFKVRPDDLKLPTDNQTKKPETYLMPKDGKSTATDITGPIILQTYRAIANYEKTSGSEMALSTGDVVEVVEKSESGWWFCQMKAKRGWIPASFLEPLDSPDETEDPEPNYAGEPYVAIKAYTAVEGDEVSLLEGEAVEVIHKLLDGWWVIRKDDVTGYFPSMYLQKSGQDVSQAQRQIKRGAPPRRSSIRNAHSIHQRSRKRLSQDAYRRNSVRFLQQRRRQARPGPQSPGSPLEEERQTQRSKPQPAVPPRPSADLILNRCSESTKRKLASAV
Yeast lifespan up: extends the lifespan of yeast | S. cerevisiae growth with nicotinamide, OD615; deaD strain in restrictive glucose medium | inhibition of the nicotinamide effect, % at 10 µM | hit rate 0.68% among 130,000 | AID 775;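 active means inhibition above a set limit, placed 3 SD over the median of all compounds, cut at about 26% in these data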
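Measured by: optical density (absorbance) at 615 nm; System: modified budding yeast, DeaD strain; Medium: restrictive CSMM-D dextrose medium; Timing: 4 h preincubation then 48 h treatment at 30 °C.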
Yeast growth inh: reduces growth of yeast BB579 in restrictive medium. S. cerevisiae BB579 growth, OD615, 48 h. inhibition, % at 10 µM. hit rate 0.51% among 140,000;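 active means inhibition above a set limit, 3 SD over the mean compound inhibition, cut at about 44% in these data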
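controls = amphotericin B 10 µg/mL, positive | assay system = DeaD yeast strain BB579 | schedule = 48 h compound exposure at 30 °C after 4 h preincubation | detection = OD615 turbidity measurement | medium = restrictive CSMM-D medium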
sdo1 growth: compounds rescuing growth of sdo1-depleted yeast, bone marrow failure model; AID 817; S. cerevisiae sdo1-depleted JHY4D growth rescue, OD600 30 h; stronger effect = higher value; pdr5 snq2 efflux-pump mutant strain; z-score at 10 µM; hit rate 0.21% among 140,000;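 active means z-score above 3 at both the 24 hr and the 30 hr optical density reads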
Tb hexokinase: blocks Trypanosoma brucei hexokinase 1 activity; recombinant TbHK1, G6PDH-coupled NADH A340; inhibition, % at 10 µM; hit rate 0.11% among 220,000;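 active means inhibition of 50% or more in the single-dose primary screen; inactive means inhibition below 50%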
A number is an active result; - = inactive; . = not tested or not shown. Hits are enriched below; roughly 1.6% of the tested compounds scored in any of these assays.

SMILES	RBBP9 inh	NCF1 inh	Yeast lifespan up	Yeast growth inh	sdo1 growth	Tb hexokinase
CCCN1Cc2cccc(C(=O)N3CCN(c4ccc(OC)cc4)CC3)c2C1=O	-	-	.	.	.	-
CCOC(=O)/C(C)=C1\NC(C)(C)Cc2ccccc21	-	62	-	-	-	-
CCc1ccccc1NC(=O)C1CC(c2ccc(F)cc2)=NO1 (stereo not drawn)	-	33.0	-	-	-	-
COc1cc2c(-c3ccc(O)cc3)nc3c(c(C)nn3-c3ccccc3)c2cc1OC	-	34	-	-	-	-
N#Cc1nc(COc2ccc(F)cc2)oc1N1CCN(Cc2ccccc2)CC1	-	-	-	-	-	-
CCc1ccc(C(CC(=O)c2ccc(Cl)cc2)C(=O)O)cc1 (stereo not drawn)	-	-	30.7	-	-	-
C/C(O)=c1/ccc2cccc3nc(C)nc1c23	-	-	-	69	-	-
O=C(N1CCN(c2ccccc2)CC1)C(F)(F)C(F)F	-	-	-	-	-	-
CN1CCN(S(=O)(=O)c2ccc(N3CCN(C(c4ccccc4)c4ccccc4)CC3)nc2)CC1	-	-	.	.	.	-
COc1cccc(NC(=O)Nc2ccc(C(C)(C)C)cc2)c1	-	-	.	.	.	-
Cc1cc(C(=O)COC(=O)c2ccc[nH]c2=O)c(C)n1-c1ccccc1	-	-	-	59	-	-
O=C1SCCC1NC(=O)C(c1ccccc1)c1ccccc1 (stereo not drawn)	-	-	.	.	.	-
O=C(O)CCCN1C(=O)/C(=C/c2ccncc2)SC1=S	-	-	.	.	.	-
CCOC(=O)C(=Cc1ccc(F)cc1)C(=O)OCC	-	-	77.9	-	-	-
C=CCn1c(SCC(=O)N2CCOCC2)nc(O)cc1=O	-	-	-	-	-	-
Cc1cc(O)ccc1C1(c2ccc(O)cc2C)OC(=O)c2ccccc21	-	-	.	-	-	-
CCCCCc1nnc(NC(=O)C(=O)OCC)s1	-	-	39	-	-	-
N#CCSc1nc2ccccc2c2nc3ccccc3n12	-	-	-	61	-	-
CN(C)CCNC(=O)CNC(=S)N(CCCN1CCOCC1)Cc1cccs1	-	-	.	.	.	-
CSC1=NNC(c2ccc(C(C)(C)C)cc2)=NN1	-	-	.	.	.	-
COc1ccc(S(=O)(=O)N2CCOC2CNC(=O)C(=O)NCc2cccnc2)cc1C (stereo not drawn)	-	-	.	.	.	-
CCn1c(=O)c(C(=O)Nn2c(C)nc3ccccc3c2=O)c(O)c2ccccc21	-	-	-	99.3	-	-
CC(C)CNc1cc(N2CCCC2)ccc1[N+](=O)[O-]	-	59	-	-	-	-
COc1ccc(C2=C(N)c3ccccc3C2=O)cc1	-	-	-	-	-	-
CCC(CC)NC(=O)CN(c1ccccc1OC)S(=O)(=O)c1cccs1	-	-	.	.	.	-
SMILES	RBBP9 inh	NCF1 inh	Yeast lifespan up	Yeast growth inh	sdo1 growth	Tb hexokinase
CCCCCCCCOC(=O)c1c(CSC(=N)N)n(C)c2cc(Br)c(OC(C)=O)cc12	-	87.5	.	.	.	-
Cn1c(=O)c2c(nc(Br)n2Cc2ccc3ccccc3c2)n(C)c1=O	-	-	38	-	-	-
COc1cc([N+](=O)[O-])ccc1NC(=O)CN1CCN(C(=O)c2ccco2)CC1	-	-	.	.	.	-
C=CCOC(=O)C1=C(C)N=C2SCCC(=O)N2C1/C=C/c1ccccc1 (stereo not drawn)	-	-	.	.	.	-
Clc1ccccc1-c1ncnc2ccc(Br)cc12	-	-	.	.	.	-
CC1CN(C(=O)COC(=O)c2ccc(Cl)nc2)CC(C)O1 (stereo not drawn)	-	-	.	.	.	-
CC(C)(C)c1n[nH]c2c1CCCC2	-	-	28.0	-	-	-
Cc1sc2ncnc(N/N=C/c3ccc(O)cc3)c2c1C	-	-	-	-	-	-
COc1ccccc1Oc1c(C)oc2cc(OC(=O)c3ccco3)ccc2c1=O	-	-	-	-	-	-
COc1ccc(CN2C(=O)/C(=C/c3ccncc3)SC2=S)cc1	-	-	48.1	-	-	-
CCOC(=O)C1=C(c2ccccc2)NC(N)=NC1c1ccc(OCc2ccc(Cl)cc2)c(OC)c1 (stereo not drawn)	-	71	.	.	.	-
N#CSCC(=O)c1cccc2ccccc12	-	-	-	83.7	-	-
COc1cccc(-c2cc(C(=O)Nc3cnn(Cc4ccc(F)cc4)c3)no2)c1	-	-	-	-	-	-
Cn1c2c(c(O)c(-c3ccccc3)c1=O)C(=O)CC(C)(C)C2	-	-	-	-	-	-
CCOC(=O)c1oc2cccc(O)c2c1CN(Cc1ccccc1)C(C)=O	-	33	-	-	-	-
Oc1[nH]c(=S)sc1/C=C1\C(c2ccccc2)=Nc2ccccc21	-	32.4	-	-	-	-
Cc1ccc(OCCN2CCN(C(=O)CCC(=O)Nc3nnc(CC(C)C)s3)CC2)cc1	-	-	.	.	.	-
COC(=O)/C(=C1/Oc2cc(C)oc(=O)c2S1)C(F)(F)F	-	-	47.4	-	-	-
Cn1c(N)c(C(=O)COC(=O)c2cc(-c3ccccc3)nc3ccccc23)c(=O)n(Cc2ccccc2)c1=O	-	-	30	-	-	-
CCNC(=O)NC(=O)C(C)On1nnc2ccc(S(=O)(=O)N(CC)CC)cc21 (stereo not drawn)	-	-	28	-	-	-
CCC(=O)Nc1nnc(SCc2ccc(F)cc2)s1	-	-	.	-	-	-
C/C(=N\NC(=O)c1ccc(CSc2cccc3cccnc23)cc1)C1CCCCC1	-	-	-	71	-	-
Cn1c2ccccc2c(=O)c2c(=O)n(C3CCCCCC3)c(C3CCCCC3)nc21	-	45.0	26.0	-	-	-
Cc1nn(Cc2ccccc2)c(=O)c2nn(-c3ccc(Cl)cc3)c(C)c12	-	-	-	-	-	-
O=C(/C=C/c1ccccc1)c1cc(Br)ccc(=O)c1O	-	-	-	88.0	-	-
SMILES	RBBP9 inh	NCF1 inh	Yeast lifespan up	Yeast growth inh	sdo1 growth	Tb hexokinase
O=C(Nc1ccc(Br)cc1)C1OCCc2ccccc21 (stereo not drawn)	-	-	.	.	.	-
NNC(=O)c1ccc2c(c1)S(=O)(=O)NNC2=O	-	-	.	.	.	-
COc1cc(Cl)c(C)cc1NC(=O)c1ccc(NS(=O)(=O)c2ccc(F)c(F)c2)cc1	-	-	.	.	.	-
O=C(O)CCCCCN1C(=O)/C(=C\c2ccncc2)SC1=S	-	-	52.2	-	-	-
COC(=O)c1ccc2c(c1O)C(=O)c1ccccc1C2=O	-	-	-	66.6	-	-
COc1ccc(C2=Nc3cccc4cccc(c34)N2)cc1	-	-	-	-	-	-
O=C(Nc1ccc(Nc2ccncc2)cc1)c1ccc(Nc2ccnc3ccc([N+](=O)[O-])cc23)cc1[N+](=O)[O-]	-	71	.	.	.	-
COC(=O)c1c(C)oc(C)c1S(=O)(=O)NCc1ccc(Cl)cc1Cl	-	-	.	.	.	-
Cc1cc(=O)oc2cc(NC(=O)c3cc4ccccc4o3)ccc12	-	-	-	-	-	-
Cc1ccnc(N=Cc2c(O)ccc3oc4c(c23)CCCC4)c1	-	-	45	-	-	-
CC(C)C(OC(=O)CN1C(=O)COc2ccccc21)C(=O)NC1CCCC1 (stereo not drawn)	-	-	34	-	-	-
Nc1sc(-c2ccccc2)cc1C(=O)O	-	-	84	-	-	-
